Only some compounds are listed: those with a hit (about 3.9% of all), similar ones and a draw of the others.
UPR XBP1 act = adaptive UPR (XBP1) activation; CHO-XBP1 luciferase reporter, IRE1-XBP1 UPR activation, luminescence; percent of tunicamycin response, DMSO as zero; activation, % at 20 µM; hit rate 0.33% among 330,000;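 active = versus positive control, 20 µM dose yields 30% or more activation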;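 note: 100% = tunicamycin at 10 µg/mL and 0% = DMSO only wells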
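Material: CHO-XBP1 cells stably carrying IRE1-XBP1-driven luciferase reporter / Amount: 1000 cells per well / Compound: 20 µM, 1% DMSO / Times: 6 h treatment, 37 °C / Detection: luciferase luminescence / Measure: % activation of reporter signal versus tunicamycin and DMSO controls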
697 NFkB inh = lowers PMA/ionomycin-induced NF-kB signal in 697 B cells; 697 B-cell NF-kB luciferase reporter, 16 h; inhibition, % at 4 µM; hit rate 0.33% among 330,000; in the data active = inhibition above about 35%
CHOP inh = CHOP inhibition in unfolded protein response; CHO-K1 CHOP-promoter luciferase, tunicamycin-induced, 15-18 h; inhibition, % at 10 µM; hit rate 3.8% among 220,000;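 active = compounds that reduced the stress-induced luciferase reporter signal by more than about 70% of percent inhibition, limit read from the data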;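 note: 0% = tunicamycin plus vehicle and 100% = wells without tunicamycin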
Gli-Sufu antag = antagonists of Gli-Sufu signaling; Sufu-KO-LIGHT fibroblasts, Gli luciferase reporter luminescence; inhibition, % at 5 µM; hit rate 0.74% among 340,000; AID 588413;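 active = inhibition above about 55%, limit read from the data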;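 note: 0% = DMSO-treated cells and 100% = wells with medium but no cells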
Jurkat NFkB inh = lowers PMA/ionomycin-induced NF-kB signal in Jurkat cells; hit rate 0.53% among 330,000; AID 435003; PMA/ionomycin-induced NF-kB luciferase reporter, luminescence; inhibition, % at 4 µM; in the data active = inhibition above about 50%
UPR CHOP act = activators of apoptotic arm of unfolded protein response (CHOP); CHO-CHOP luciferase reporter, UPR activation, luminescence; percent of tunicamycin response over DMSO baseline; activation, % at 10 µM; hit rate 0.34% among 330,000;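 active = at 10 µM dose, activation of 40% or more, normalized to positive control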;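 note: 100% = tunicamycin at 10 µg/mL and 0% = DMSO alone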
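System: CHO-CHOP luciferase reporter cell line | Buffer or medium: F12 medium containing 10% fetal bovine serum | Doses: One dose, 10 µM in 0.5% DMSO | Times: 6 h compound exposure at 37 °C after overnight seeding | Signal: Luciferase luminescence | Read-out: % activation vs tunicamycin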
Gli-Sufu confirm = confirmation of Gli-SUFU pathway antagonists. shares compounds with Gli-Sufu antag. Sufu-KO-LIGHT cells, Gli luciferase reporter, luminescence. inhibition, % at 5 µM. hit rate 40% among 2,500;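 active = mean inhibition at 5 µM reaching about 45%, limit read from the data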;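 note: plate controls were DMSO-treated cells for no effect and wells lacking cells for full effect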
Gli cytotox = cytotoxic in Gli-SUFU antagonist counter-screen. AID 651994. cytotoxicity, % at 5 µM. hit rate 32% among 2,500. Sufu-KO-LIGHT cells cytotoxicity, ATP luminescence. shares compounds with Gli-Sufu antag;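 active = mean cytotoxicity at 5 µM above about 25%, limit read from the data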;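 note: cells exposed to compound overnight for roughly 16 to 18 hours; plate controls were DMSO wells with cells for no effect and medium without cells for full effect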
Wnt3a counter = inhibits Wnt3a reporter, counter-screen for Gli-SUFU antagonists | inhibition, % at 6.25 µM | Wnt-LIGHT cells, Wnt3a-driven luciferase reporter, luminescence | hit rate 20% among 2,500 | shares compounds with Gli-Sufu antag;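 active = mean inhibition above about 25%, limit read from the data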
The depositor's hits bear a star.

Results for COc1ccc(CC(=O)Nc2ccncc2Cl)cc1 ?
UPR XBP1 act: -5.7; 697 NFkB inh: -17.7; Gli-Sufu antag: 66.3*; Jurkat NFkB inh: 23.9; UPR CHOP act: 3.0; Gli-Sufu confirm: 54.1*; Gli cytotox: 25.5*; Wnt3a counter: 31.4*

What do the screens show for `O=[N+]([O-])c1ccc(N2CCN(Cc3ccccc3)CC2)nc1`?
UPR XBP1 act: -2.1; 697 NFkB inh: -2.3; CHOP inh: 16.1; Gli-Sufu antag: 11.0; Jurkat NFkB inh: 14.3; UPR CHOP act: 1.0

Results for C(=N\Nc1cc(N2CCCCC2)ncn1)/c1ccco1 ?
UPR XBP1 act: 1.4; 697 NFkB inh: -124.7; Gli-Sufu antag: -62.3; Jurkat NFkB inh: -77.7; UPR CHOP act: 6.5

Results for Cc1ccc(C(=O)CN(CCCC(N)=O)C(=O)c2ccncc2)cc1 ?
UPR XBP1 act: -0.2; 697 NFkB inh: 6.5; Gli-Sufu antag: 2.5; Jurkat NFkB inh: 6.0; UPR CHOP act: 2.6

How did C(#Cc1ccccc1)C[N+]1(CC#Cc2ccccc2)CCCCC1 do in these assays?
UPR XBP1 act: -3.9; 697 NFkB inh: -40.2; CHOP inh: 4.3; Gli-Sufu antag: 81.4*; Jurkat NFkB inh: 24.8; UPR CHOP act: -0.2; Gli-Sufu confirm: 78.6*; Gli cytotox: 37.7*; Wnt3a counter: 24.3

How did CC1(C)CC(=O)c2c(Cc3ccccc3)noc2C1 do in these assays?
UPR XBP1 act: 0.3; 697 NFkB inh: -1.3; CHOP inh: 15.5; Gli-Sufu antag: -10.7; Jurkat NFkB inh: -13.8; UPR CHOP act: -0.2

What do the screens show for `Cn1cnc(S(=O)(=O)NC2CCN(Cc3ccccc3)CC2)c1`?
UPR XBP1 act: -4.1; 697 NFkB inh: -10.8; Gli-Sufu antag: 3.8; Jurkat NFkB inh: 10.1; UPR CHOP act: -0.1

Results for Cc1cccc(C(=O)NC2CC3CCCC(C2)N3Cc2ccccc2)c1 (stereo not drawn) ?
UPR XBP1 act: -4.9; 697 NFkB inh: 8.0; Gli-Sufu antag: 30.9; Jurkat NFkB inh: 12.1; UPR CHOP act: 2.3
